E-selectin induc: induces E-selectin expression in human endothelial cells. P16581. HUVEC E-selectin immunofluorescence imaging; normalized: neutral wells 0, TNF-alpha wells 100. activation, % at 7.58 µM. 260,000 tested, 0.37% active. AID 686992;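 active = mean E-selectin-positive cell signal at least 10% of the positive control, reached in at least 60% of replicates, without over 20% cell loss; inconclusive = no rule given, readout overlaps actives, possibly toxicity-flagged; inactive = the rest, including those meeting only one limit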
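System: HUVEC / Compound: single concentration / Signal: immunofluorescence imaging / Read-out: percent E-selectin-positive cells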
SIRT5 block: inhibitors of human sirtuin-5 desuccinylase. Q9NXA8. Purified SirT5, succinyl-peptide AMC, trypsin-coupled fluorescence. inhibition, % at 15 µM. 330,000 tested, 1.1% active. AID 652115; in the data active = inhibition above about 15%; inconclusive = no clear call, values can overlap the other calls
Target sequence (Q9NXA8 whole entry, looked up): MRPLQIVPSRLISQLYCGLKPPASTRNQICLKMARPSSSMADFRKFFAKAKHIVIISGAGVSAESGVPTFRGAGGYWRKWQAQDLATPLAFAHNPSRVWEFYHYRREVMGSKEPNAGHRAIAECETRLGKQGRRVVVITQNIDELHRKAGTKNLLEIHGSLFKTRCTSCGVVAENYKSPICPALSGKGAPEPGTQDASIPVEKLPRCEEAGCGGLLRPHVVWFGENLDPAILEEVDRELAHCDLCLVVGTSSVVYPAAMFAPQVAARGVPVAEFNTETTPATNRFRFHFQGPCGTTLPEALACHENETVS
DENV2 CPE: inhibitors of DENV2 cytopathic effect; DENV2-infected cells, cytopathic effect rescue, plate reader; CPE inhibition, % at 9.99 µM; 350,000 tested, 1.7% active; in the data active = CPE inhibition above about 20%, passing the limit was not always enough; inconclusive = no clear call, values can overlap the other calls; tested in BHK-21 cells;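 note: 0% = median of neutral control wells and 100% = median of positive control wells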
An asterisk follows results filed as active; ? = inconclusive; nt = not tested or not shown; ! = not active in a repeat. Compounds with a hit are over-represented: about 2.8% of the library has one in this group of screens.

SMILES	E-selectin induc	SIRT5 block	DENV2 CPE
C/C=C/c1ccc([C@H]2[C@H](CO)N(C(=O)c3cnccn3)C23CN(C(=O)C2CC2)C3)cc1	0	-14	33*
O=C(CN1CCOCC1)N1CC[C@@H]2[C@H]1c1cc(-c3ccc(F)cc3)ccc1N[C@@H]2CO	-1	-9	nt
CO[C@H]1CN(C)C(=O)c2ccc(NC(=O)c3cnccn3)cc2OC[C@@H](C)N(C)C[C@H]1C	1	nt	nt
O=c1c(CO)cc(CO)cc(CO)c1O	nt	4	8
C[C@H](CO)N1C[C@H](C)[C@H](CN(C)Cc2ccccc2)Oc2cc(-c3ccccc3)ccc2S1(=O)=O	-2	nt	nt
NS(=O)(=O)c1cccc(C(=O)NC2CCSc3ccccc32)c1 (stereo not drawn)	0	-1	9
Cc1noc(C)c1S(=O)(=O)N(C)C[C@@H]1OCCCC[C@@H](C)Oc2ccc(NC(=O)Nc3ccc(F)cc3)cc2C(=O)N([C@@H](C)CO)C[C@@H]1C	0	2	46*
COc1cccc(S(=O)(=O)N[C@@H]2CC[C@H](CCn3cc(-c4ccccc4OC)nn3)O[C@H]2CO)c1	0	1	0
CCCNC(=O)Nc1ccc2c(c1)C(=O)N(C)C[C@@H](OC)[C@H](C)CN(S(C)(=O)=O)[C@H](C)CO2	0	2	6
C[C@@H]1CN([C@H](C)CO)C(=O)c2cc(NS(=O)(=O)c3cccs3)ccc2O[C@@H](C)CCCCO[C@@H]1CN(C)C(=O)CCCN(C)C	0	5	12
C[C@H](CO)N1C[C@H](C)[C@H](CN(C)Cc2ccccc2)Oc2ccc(NS(=O)(=O)c3ccccc3)cc2CC1=O	0	6	55*
CCCCCCOc1ccc(N2C(=O)CC(N3CCN(CCN=CC4=C(O)CC(C)(C)CC4=O)CC3)C2=O)cc1 (stereo not drawn)	nt	-2	1
CCCNC(=O)N1CC2(CCN(C(=O)CCC)CC2)c2c(n(C)c3cc(OC)ccc23)[C@H]1CO	0	-4	-2
C=CCn1c(=N)n(CC(=O)c2ccc(Br)s2)c2ccccc21	69*	-3	-10
C#CCNC(=O)C1=C[C@@H](C(C)(C)C)C[C@@H](OCCCCO)O1	nt	-7	-3
Cc1cc(N/N=C/c2ccc(O)cc2)c2cccc(C)c2n1	nt	21*	-26
OC(CSc1ccccn1)CC(O)c1ccccc1 (stereo not drawn)	nt	-1	12
CCCNC(=O)N1CC2(CN(S(=O)(=O)c3cccc(OC)c3)C2)c2c(n(C)c3cc(OC)ccc23)[C@H]1CO	0	nt	41*
CN1CCCC1CCNc1ccc2sc3ccccc3c(=O)c2c1 (stereo not drawn)	2	nt	27*
CC(C)CC#Cc1ccc2c(c1)O[C@H](CN(C)C(=O)CC1CC1)[C@H](C)CN([C@@H](C)CO)S2(=O)=O	0	18*	8
COc1ccc(NC(=O)CCCn2c(=S)[nH]c3ccccc3c2=O)cc1	90*	-1	13
C[C@H]1CCCCO[C@@H](CN(C)Cc2ccc(C(=O)O)cc2)[C@@H](C)CN([C@@H](C)CO)C(=O)c2cc(NS(=O)(=O)c3ccccc3)ccc2O1	0	nt	?
O=C(C[C@H]1C=C[C@H](NC(=O)C2CCC2)[C@H](CO)O1)NCc1ccncc1	0	-5	-10
c1ccc2c(c1)nc(-c1ccncc1)n2CCNc1nc(CN2CCCCC2)cs1	0	0	4
COc1ccc(NC(=O)Nc2ccc3c(c2)C(=O)N([C@@H](C)CO)C[C@@H](C)[C@@H](CN(C)C(=O)Nc2ccc(C(F)(F)F)cc2)O3)cc1	-2	16*	?
SMILES	E-selectin induc	SIRT5 block	DENV2 CPE
Cc1noc(C)c1S(=O)(=O)N(C)C[C@H]1Oc2ccc(NC(=O)Nc3ccc(F)cc3)cc2CC(=O)N([C@H](C)CO)C[C@@H]1C	64*	4	3
COc1ccccc1CN1CCCC(N2CCN(c3ccccc3OC)CC2)C1 (stereo not drawn)	nt	2	29*
O=C(Cc1ccc(NC(=O)C2CCCN(C(=O)C3CCCCC3)C2)cc1)Nc1cccc(C(=O)N2CCCC2)c1 (stereo not drawn)	0	-4	15
COCC(=O)Nc1ccc2c(c1)C(=O)N(C)[C@H]1CC[C@H](CC(=O)N3CCc4ccccc4C3)O[C@H]1CO2	0	nt	nt
COc1cccc(S(=O)(=O)Nc2ccc3c(c2)OC[C@H](C)N(Cc2ccccc2F)C[C@H](C)[C@@H](OC)CN(C)C3=O)c1	0	3	?
C[C@@H]1CN([C@@H](C)CO)C(=O)c2cc(C#Cc3ccc(F)cc3)cnc2O[C@H]1CN(C)Cc1ccccn1	0	3	1
O=C(C[C@@H]1CC[C@@H]2[C@H](COC[C@H](O)CN2C(=O)C2CC2)O1)NCc1ccccc1Cl	0	1	7
